We go through one compound from ChEMBL document CHEMBL4613263, “Optimization of Tetrahydroindazoles as Inhibitors of Human Dihydroorotate Dehydrogenase and Evaluation of Their Activity and In Vitro Metabolic Stability” (J Med Chem, 2020).

Converted amounts (≈) assume the structure as drawn. The source made the active and inactive calls. The calls are words filed in the database; no cut-off is given here.

For series [1], the target named is T1, Dihydroorotate dehydrogenase (quinone), mitochondrial (Homo sapiens, UniProt Q02127). Kind of series: Inhibition of DHOH in human ARN8 cells assessed as cleaved PARP level at 20 nM incubated for 24 hrs treated with pan-caspase inhibitor, Z-VAD-FMK for 4.5 hrs prior to harvesting by Western blot analysis. Format: cell-based. Summed up: (§1)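 ARN8 cells treated 24 h at 20 nM, with 20 µM Z-VAD-FMK or vehicle added 4.5 h before harvest. Etoposide arm was 20 µM for 1 h alongside Z-VAD-FMK. Lysates normalized for protein and analysed by western blot for p53, p-Ser15 p53, γ-H2AX, H2AX and cleaved PARP (85 kDa) against stain-free total-protein loading.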
T1 sequence (Q02127 whole entry): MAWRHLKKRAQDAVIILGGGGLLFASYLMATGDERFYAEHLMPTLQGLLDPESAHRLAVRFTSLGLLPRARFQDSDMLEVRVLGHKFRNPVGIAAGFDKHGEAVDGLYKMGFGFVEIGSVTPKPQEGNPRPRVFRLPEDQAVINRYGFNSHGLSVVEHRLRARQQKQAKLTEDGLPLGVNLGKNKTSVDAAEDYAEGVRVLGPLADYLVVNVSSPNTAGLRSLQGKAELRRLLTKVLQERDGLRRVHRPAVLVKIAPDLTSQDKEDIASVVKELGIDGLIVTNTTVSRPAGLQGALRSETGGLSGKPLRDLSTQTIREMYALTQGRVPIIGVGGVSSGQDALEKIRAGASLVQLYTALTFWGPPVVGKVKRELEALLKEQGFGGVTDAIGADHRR
For orientation: A western blot detects proteins with antibodies after separation by electrophoresis.

A short description of series [2]: Metabolic stability in human liver microsomes assessed as half life at 1 uM incubated for 60 mins by LC-MS/MS analysis. It counts as ADME, Microsome. As to conditions: liver microsomes. Summed up:
(§2)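 Compound at 1 µM with 1.0 mg/mL human or mouse liver microsomes in 50 mM potassium phosphate pH 7.4, preincubated 5 min at 37 °C. Started with 1 mM NADPH (or blank buffer). Quenched with cold acetonitrile containing glipizide at 0, 5, 15, 30, 60 min. Parent loss tracked by LC-MS/MS in MRM mode; t½ = 0.693/k from slope of peak-area ratio versus time.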
Background: Liver microsomes are a subcellular fraction often used to study metabolism.

Series [3] in a line: Cytotoxicity against human HNDF cells assessed as reduction in cell viability incubated for 72 hrs by SRB assay. It counts as cell-based. As to conditions: Homo sapiens, 72 h; read-out: IC50. An outline of the steps:
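Human normal dermal fibroblasts seeded at 15×10^2 per well and left 24 h, then exposed to compound for 72 h with 0.1% DMSO final. Cells fixed with TCA at 4 °C for 1 h, stained with SRB, solubilized in 10 mM Tris and read at 490 nm. Values normalized to DMSO control. Tabulated means come only from experiments where IC50 fell below 10 000 nM.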

The target of series [4] is T1, Dihydroorotate dehydrogenase (quinone), mitochondrial. Kind of series: Inhibition of DHODH in human ARN8 cells assessed as induction of DNA damage by measuring increase in p53 phosphorylation at Ser15 at 20 nM incubated for 24 hrs by Western blot analysis. Format: cell-based. Summed up: (§3)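 ARN8 cells seeded at 15×10^4 per well and left 24 h. Treated 24 h at 20 nM, or with etoposide at 20 µM for 1 h, with 100 µM uridine where indicated. Lysates made in LDS buffer and protein-normalized, then run on 4–15% gels and transferred to PVDF. Phospho-proteins blocked in BSA, others in milk; primary antibodies overnight at 4 °C, ECL detection. Loading judged by stain-free total protein.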

The nature of series [5]: Kinetic aqueous solubility of compound in Prima HT solution at pH 7.4 incubated for 4 hrs by UV-spectrophotometry. As to conditions: read-out: Kinetic_solubility. It counts as physicochemical. An outline of the steps: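 20 mM DMSO stocks diluted 100× into Prima HT buffer at pH 7.4 and shaken 4 h at rt. Samples filtered through 0.22 µm, mixed 1:1 with isopropanol and scanned by UV from 190–400 nm against stock reference standards.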

Series [6] can be described thus: Metabolic stability in CD-1 mouse liver microsomes assessed as half life at 1 uM incubated for 60 mins by LC-MS/MS analysis. Format: ADME, Microsome. As to conditions: CD-1, mouse, liver microsomes. Summed up:
as §2

Series [7] can be described thus: Cytotoxicity against human HNDF cells assessed as reduction in cell viability incubated for 72 hrs in presence of 100 uM […], uridine by SRB assay. It counts as cell-based. Summed up: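 Normal dermal fibroblasts seeded at 15×10^2 per well and left 24 h, then treated 72 h in medium with 0.1% DMSO final plus 100 µM uridine. Fixed with TCA, stained with 0.4% SRB, dye dissolved in Tris and read at 490 nm. Growth/viability given as % of DMSO control; mean ± SD of three technical replicates.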

A short description of series [8]: Antiproliferative activity against human ARN8 cells assessed as reduction in cell viability incubated for 72 hrs by SRB assay. It counts as functional, cell-based. As to conditions: Homo sapiens, ARN8, 72 h; read-out: IC50. Background: Sulforhodamine B stains cellular protein and so reports cell mass.
The target in series [9] is T1, Dihydroorotate dehydrogenase (quinone), mitochondrial. Kind of series: Inhibition of DHOH in human ARN8 cells assessed as increase in cleaved PARP level at 20 nM incubated for 24 hrs by Western blot analysis. It counts as cell-based. An outline of the steps: as §1
Series [10] shares this target. Kind of series: Inhibition of recombinant human DHODH using dihydroorotic acid as substrate in presence of 2 nM of DHODH by DCIP assay.
Series [11] has the same target. In words: Inhibition of DHODH in human ARN8 cells assessed as induction of DNA damage by measuring increase in p53 phosphorylation at Ser15 at 20 nM incubated for 24 hrs in presence of 100 uM […], uridine by Western blot analysis. It counts as cell-based. Summed up: as §3
The target is the same in series [12]. Kind of series: Inhibition of DHODH in human ARN8 cells assessed as DNA damage by measuring Chk2 phosphorylation at Thr68 at 20 nM incubated for 24 hrs by Western blot analysis. Format: cell-based. An outline of the steps: (§4)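 ARN8 cells treated 24 h before lysis in LDS buffer and protein normalization. Western blot blocked in 5% BSA/TBS-T, primary antibody overnight at 4 °C, HRP secondary and ECL detection. Loading taken from stain-free total protein.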

The target is the same in series [13]. In words: Inhibition of […] in human ARN8 cells assessed as decrease in Bcl2 protein expression at 20 nM incubated for 24 hrs in presence of pan-caspase inhibitor, Z-VAD-FMK by Western blot analysis. Format: cell-based.
Series [14] has the same target. Kind of series: Inhibition of DHODH in human ARN8 cells assessed as induction of DNA damage by measuring increase in gammaH2AX level at 20 nM incubated for 24 hrs by Western blot analysis. It counts as cell-based. Summed up:
as §3

For series [15] the target is unchanged. Kind of series: Inhibition of DHOH in human ARN8 cells assessed as increase in caspase 3/7 activity at 20 nM incubated for 48 hrs in presence of pan-caspase inhibitor, Z-VAD-FMK by live cell imaging analysis. It counts as cell-based. An outline of the steps: (§5)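 ARN8 cells seeded at 4×10^3 per well and left 24 h, then given 20 nM compound in medium containing 2 µM caspase-3/7 substrate and 0.3 µM YOYO-3 (0.2% DMSO). Where indicated, 100 µM uridine or 20 µM Z-VAD-FMK was added. Cells imaged every 2 h for 48.5 h in an IncuCyte. Positive-cell counts per mm² normalized to confluence %; mean ± SD of three technical replicates.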

The target is the same in series [16]. Kind of series: Inhibition of DHOH in human ARN8 cells assessed as increase in YOYO3 positive cells at 20 nM incubated for 48 hrs in presence of pan-caspase inhibitor, Z-VAD-FMK measured every 2 hrs by YOYO-3 staining based live cell imaging analysis. An outline of the steps: as §5
The target is the same in series [17]. In words: Inhibition of DHODH in human ARN8 cells assessed as increase in p53 level at 20 nM incubated for 24 hrs by Western blot analysis. It counts as cell-based. An outline of the steps:
as §3

For series [18] the target is unchanged. In words: Inhibition of DHOH in human ARN8 cells assessed as gammaH2AX level at 20 nM incubated for 24 hrs treated with pan-capse inhibitor, Z-VAD-FMK for 4.5 hrs prior to harvesting by Western blot analysis. It counts as cell-based. Summed up: as §1
The target is the same in series [19]. In words: Inhibition of DHODH in human ARN8 cells assessed as DNA damage by measuring Chk1 phosphorylation at Ser345 at 20 nM incubated for 24 hrs by Western blot analysis. Format: cell-based. Summed up: as §4

In the case of `O=C(N[C@@H]1CCCc2c1cnn2-c1ccccc1F)c1ncn2c1CCCC2`, the inhibition entry in [1], in series [11], in series [12], in [15], in series [16] and in series [18] was “inactive” throughout. Moreover, the inhibition result in series [19] was “inactive”. The values for the half-life at 1 µM in series [2] and in series [6] were above 60 min and 36 min, respectively. Also, the IC50 – broadly, the midpoint of a concentration-inhibition curve – in series [3] was above 10000 nM; in series [8] it was 22 nM; in [10], 2.3 nM. Further, the inhibition entry in [4], in series [9], in [13], in series [14] and in series [17] was “Active” in each case. Also, the solubility kinetic at 4 h in series [5] amounted to 74 µM (≈ 28.1 µg/mL). In addition, in series [7], the Activity result is recorded as “Toxic”.
